We go through 5 compounds from PMC8821119 (Clinical breast cancer, 2021).

The test system of one data set is T47D:PKCα cells. Kind of data set: Secondary mammosphere formation assay. Conditions: 7 days. The data set is classed as cell-based. A digest of the protocol: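 T47D cells electroporated with a PKCα plasmid; G418-resistant clone F2 was chosen for PKCα overexpression on Western blot and STR-authenticated as T47D. Secondary mammosphere cultures were treated with test compound (30 nM), alone or with a γ-secretase inhibitor (5 μM), at pilot-chosen concentrations. Mammospheres counted after 7 days; 3 independent experiments, mean ± standard deviation.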

For another data set, the system named is plasma protein. The conditions noted are these: cited from earlier work.
Data set [1] relates to patients with ER+ metastatic breast cancer. Also noted: species or system human. The conditions noted are these: in vivo.
Data set [2] has as its system ER+ metastatic breast cancer. The data set can be described thus: Phase Ib trial: clinical response. The data set is classed as in vivo, human. The conditions noted are these: RO4929097 with exemestane.
A further data set is described as follows: clinical. The conditions noted are these: human, in vivo.
The subject of the next data set is Notch1 cleavage. The conditions noted are these: cited from earlier work.
For data set [3], the system named is HER2-enriched breast cancer. Conditions: cited from earlier work.
Data set [4] relates to PKCα-overexpressing, Notch4-positive ER+ cells. The conditions noted are these: reverses endocrine resistance; cited from earlier work.
Data set [5] deals with early stage ERα+ breast cancer patients. Conditions: short-term MK0752 added to letrozole or tamoxifen, neo-adjuvant; cited from earlier work.

Values joined by “and” are separate entries in the source; they are usually repeats but may differ in a detail not shown here. Identical values can stand only once.

On to `C[C@]12CC[C@@H]3c4ccc(O)cc4C[C@@H](CCCCCCCCC[S+]([O-])CCCC(F)(F)C(F)(F)F)[C@H]3[C@@H]1CC[C@@H]2O` (some centres unmarked) [fulvestrant, reference compound], for which the “Mammosphere sensitivity to single agent” value in the data set on T47D:PKCα cells (fulvestrant alone (30 nM)) is given as “partially sensitive”.

As to `C=C1C[C@@H]2[C@H](CC[C@]3(C)C(=O)CC[C@@H]23)[C@@]2(C)C=CC(=O)C=C12` [exemestane, reference compound], in the data set on plasma protein, the Protein-bound is given as 90%.

Consider `CC(C)(C(=O)NCC(F)(F)C(F)(F)F)C(=O)N[C@@H]1C(=O)Nc2ccccc2-c2ccccc21` [RO4929097], for which the “Dose-Limiting Toxicity (DLT) observed” value in [1] is “Rash”. Besides, in [2], the “Complete responses (CR)” value was “No complete responses”, the “Patients with stable disease for ≥ 6 months” value is recorded as “Twenty” and the “Total clinical benefit rate (CR+PR+SD ≥ 6 months)” value was determined as 20%. Further, in [2] (14 evaluable patients), the “Partial response (PR), number of patients” value is “one”; the “Progressive disease, number of patients” value was 7 and 6; the “Stable disease (SD), number of patients” value is 6 and 7. Besides, the “Estimated overall survival (OS) at 6 months” value in data set [2] (interval 60–100%) was 79%. Besides, the “Drug levels six days after dosing” value in the data set “clinical” is recorded as “nearly unquantifiable levels”. In the data set “clinical” (po, 20 mg), the AUC(0-t) turned out to be 4550 ng·h/mL, the “Clearance mean (±st dev)” value is recorded as 2.3 (±1.5) L/hr, the Cmax stood at 266 ng/mL and the Tmax turned out to be 3 h. The compound also had a half-life in “clinical” (po, 20 mg) of 26 h. Further, in “clinical” (po, 30 mg), the exposure AUC(0-t) was 7710 ng·h/mL, the “Clearance mean (±st dev)” value is 2.1 (±0.3) L/hr, the peak level (Cmax) was 1050 ng/mL and the time of peak concentration (Tmax) worked out at 0.5 h. In the data set “clinical” (po, 30 mg), this compound showed a half-life of 20.7 h. In addition, in the data set “clinical” (po, 45 mg), the AUC(0-t) was determined as 10400 ng·h/mL, the “Clearance mean (±st dev)” value was 2.8 (±2.2) L/hr, the Cmax turned out to be 1110 ng/mL and the “Tmax mean (range)” value is reported as 1.5 (1–2) hr. In the data set “clinical” (po, 45 mg), this compound gave a half-life of 23.1 h. In the data set “clinical” (po, 90 mg), the exposure AUC(0-t) was determined as 21100 ng·h/mL, the “Clearance mean (±st dev)” value is 2.8 L/h, the concentration peaked (Cmax) at 2080 ng/mL and the Tmax turned out to be 4.3 h. The half-life in “clinical” (po, 90 mg) is 13.6 h. In the data set “clinical” (po, 140 mg), the AUC(0-t) worked out at 19700 ng·h/mL, the “Clearance mean (±st dev)” value was 2.6 (±0.2) L/hr, the Cmax amounted to 1330 ng/mL and the half-life is 33.4 h. In addition, in the data set with T47D:PKCα cells (RO4929097 alone (5 μM)), the Mammosphere numbers result is on record as “significantly decreased mammosphere numbers”. Also, the “IC50s observed by the authors earlier” value with Notch1 cleavage is given as “nanomolar range”. Also, the 50% inhibitory concentration (IC50) in the data set on Notch1 cleavage (read-out: in vitro IC50 in cell-based assays for Notch1 cleavage) was 5 nM. In the data set on plasma protein, the Plasma protein binding result is on record as “highly plasma protein-bound”.

On to `O=S1(=O)N[C@@]2(CN1CC(F)(F)F)[C@@H]1CC[C@H]2Cc2ccc(/C=C/CN3CCC(C(F)(F)F)CC3)cc2C1` [MRK003], for which the “Effect on tumor volume” value in data set [3] (MRK003 alone) is reported as “virtually no effect on tumor volume”. Also, the Tumor recurrence entry in data set [3] (MRK003 in combination with trastuzumab) is “abrogated tumor recurrence”. Moreover, the “Tumor response and toxicity” value in data set [4] is listed as “causes tumor regression without significant toxicity”.

For the compound `O=C(O)CC[C@H]1CC[C@@](c2cc(F)ccc2F)(S(=O)(=O)c2ccc(Cl)cc2)CC1` [MK0752], in data set [5], the “Ki67 expression in tumors” value is listed as “significantly affected Ki67 expression” and the Toxicity entry is “no significant toxicity”.

A word on the AUC(0-t): it is the area under the concentration-time curve up to a stated or last time point. Read a low AUC(0-t) as low exposure. By Cmax is commonly meant the maximum level reached in the sampled fluid or tissue. For orientation: Tmax means the time from dosing to the highest level. One may read the half-life as the time needed for the level to fall by half in the phase considered. The low end stands for rapid decline, the high end for slow decline. Broadly, the IC50 is the concentration that gives 50% inhibition.
